Compound activity as filed in PubChem BioAssay.
The list is not random: actives were taken first. Their share in the collection is about 3.7%.
KCNK9 inh: blocks the human KCNK9 two-pore domain potassium channel | hit rate 1.2% among 310,000 | Q9NPC2 | HEK293 KCNK9, FluxOR thallium flux fluorescence; active compounds read low | B-score at 10 µM;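 active means ratio B-score over 3 SD below the library mean, with starting fluorescence within 5 SD of its mean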;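 further: negative B-score means less thallium flux so channel inhibition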
Target sequence (Q9NPC2 whole entry, looked up, the tested form may be a part): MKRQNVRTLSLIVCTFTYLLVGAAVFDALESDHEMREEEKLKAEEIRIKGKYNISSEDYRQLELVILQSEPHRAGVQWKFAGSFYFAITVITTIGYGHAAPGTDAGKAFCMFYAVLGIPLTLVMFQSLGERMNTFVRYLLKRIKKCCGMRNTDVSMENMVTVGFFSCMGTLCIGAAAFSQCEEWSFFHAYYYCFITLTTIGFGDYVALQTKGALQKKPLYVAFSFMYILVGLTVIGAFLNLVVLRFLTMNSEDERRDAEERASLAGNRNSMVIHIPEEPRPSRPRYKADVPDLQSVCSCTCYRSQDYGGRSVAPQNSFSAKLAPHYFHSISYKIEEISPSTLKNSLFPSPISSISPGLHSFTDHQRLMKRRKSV
Kir21 inh: inhibitors of mouse Kir2.1 inward-rectifier potassium channel | P35561 | HEK293-Kir2.1, FluxOR thallium flux fluorescence; active compounds read low | B-score at 10 µM | hit rate 0.85% among 310,000 | AID 1672;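 active means fluorescence ratio B-score at or below minus 3 SD of library scores, with starting-brightness B-score within 2 SD, cut at about -4.2 in these data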;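 further: channel flux triggered by added potassium and thallium sulfate stimulus; B-score of peak minus minimum fluorescence over baseline after thallium stimulus; more negative B-score means stronger Kir2.1 block with less thallium influx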
hERG protect: hERG (human) protection from proarrhythmic block | hit rate 0.51% among 310,000 | activation (rescue from dofetilide block), less the hit threshold, % at 10 µM | CHO-hERG, FluxOR thallium flux, dofetilide IC70 present;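 active means activation above the mean of controls blocked by dofetilide plus 5 SD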;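 further: thallium influx through hERG after potassium depolarization seen as dye fluorescence rise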
KCNQ1 act: human KCNQ1 channel potentiation or activation. CHO-K1 KCNQ1, thallium flux FluxOR fluorescence; active compounds read high. B-score at 10 µM. hit rate 0.35% among 310,000. AID 2648;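 active means fluorescence ratio B-score, a plate-corrected score, at least three library SD, with initial intensity B-score within 5 SD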
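assay system = CHO-K1 cells stably expressing KCNQ1 | medium = assay buffer, equal DMSO in all wells | timing = 37 °C overnight plating, 90-min dark dye load, 20-min compound pretreatment | measured by = kinetic FluxOR thallium fluorescence, 10-s 1-Hz baseline, 110-s post-stimulus read | measure = fluorescence change relative to baseline, converted to B score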
KCNQ1 block: human KCNQ1 channel inhibition; CHO-K1 KCNQ1, FluxOR thallium flux fluorescence; active compounds read high; AID 2642; P51787; B-score at 10 µM; hit rate 1.3% among 310,000;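 active means compounds whose thallium flux B-score, printed positive for inhibition, exceeds three library SD while starting fluorescence stays within three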;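 further: channel opened by potassium depolarization with thallium stimulus after 20 min compound exposure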
KCNK3 inh: human KCNK3 channel inhibition, primary screen | CHO-KCNK3 thallium flux, FluxOR fluorescence; active compounds read low | B-score at 10 µM | hit rate 0.84% among 340,000;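 active means B-score under library mean minus 4 SD, starting fluorescence ratio at most library mean plus 5 SD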;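 further: more negative B-score means stronger inhibition of thallium flux through KCNK3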
A number is an active result; 0 = inactive; - = not tested or not shown.

SMILES	KCNK9 inh	Kir21 inh	hERG protect	KCNQ1 act	KCNQ1 block	KCNK3 inh
Cc1ccc(NC(=O)CSc2ncccn2)cc1S(=O)(=O)N1CCOCC1	-	-	-	-	-	0
COc1ccc(C2(CNC(=O)c3ccccc3)CCCC2)cc1OC	0	0	0	0	0	0
COc1cc(OC)c(NC(=O)c2cc3ccccc3cc2O)cc1Cl	-	-	-	-	-	-9.2
CC(C)c1ccc(CN2CCN(S(=O)(=O)c3ccc(Cl)s3)CC2)cc1	-	-	-	-	-	0
Cc1nn(-c2ccc(Cl)cc2)c(=O)c2ccccc12	0	0	0	0	0	0
Fc1ccc(CN2CCCN(Cc3nc(-c4ccc5c(c4)OCO5)no3)CC2)cc1	0	-6.8	0	0	0	0
N=c1n(Cc2ccccc2Cl)c2ccccc2n1CC(O)c1ccco1 (stereo unspecified)	0	-5.2	0	0	0	0
CCN(CCN(C)C)C(=O)C1CCN(S(=O)(=O)c2c(C)noc2/C=C/c2ccccc2F)CC1	0	-5	0	0	0	0
O=C1OC(c2ccc3c(c2)OCO3)N(C(=O)c2ccc(Cl)c(Cl)c2)c2ccccc21 (stereo unspecified)	-7.5	0	0	0	0	0
CCN1CC(c2ccccc2)C(c2ccc(Cl)cc2)=N1 (stereo unspecified)	-7	0	0	0	0	0
O=[N+]([O-])c1ccc(N(c2ccccc2)c2ccccc2)cc1	0	0	0	0	9	0
O=C(COC(=O)c1cc(-c2cccc3ccccc23)nc2ccccc12)NC1CCS(=O)(=O)C1 (stereo unspecified)	0	0	0	0	0	0
Cc1cc(C(=O)NNC(=O)c2ccc(C(F)(F)F)cc2)no1	0	0	0	0	0	0
COc1cc(/C=N/NS(=O)(=O)c2ccc(C)c([N+](=O)[O-])c2)cc([N+](=O)[O-])c1O	0	0	0	0	6	0
COCCCn1c(=O)c2ccccc2n(Cc2ccc(C)cc2)c1=O	-7.7	0	0	0	0	0
Cc1ccc(C(C)C)cc1S(=O)(=O)NC1CC(C)(C)NC(C)(C)C1	0	0	0	0	0	0
O=C(CCc1ccccc1)NC(=S)Nc1ccccc1Br	0	0	5.0	0	0	0
N#Cc1cc([N+](=O)[O-])ccc1N1CCCC1	0	0	0	0	0	0
O=C(NC(=S)N(Cc1ccccc1)Cc1ccccc1)c1ccccc1F	0	0	16	13	0	0
CN(Cc1nc(-c2cccs2)no1)CC(O)c1ccccc1 (stereo unspecified)	0	0	0	0	0	0
CC(O)CNCc1ccc(-c2ccccc2)cc1 (stereo unspecified)	0	0	0	0	0	0
Cc1cccc(OCCCC(=O)Nc2ccc(S(=O)(=O)Nc3nccs3)cc2)c1C	0	0	0	0	0	0
CC1(C)Oc2ccc3ccc(=O)oc3c2/C(=C/Nc2cccc(O)c2)C1=O	-6.73	0	0	0	6	0
Cc1nc2c(c(C)nn2-c2ccccc2)c(C)c1CCC(=O)Nc1ccc(CN2CCCC2)cc1	0	-9	0	0	0	0
Cc1cc(C)nc(NNS(=O)(=O)c2c(F)cc(F)cc2Br)n1	-	-	-	-	-	0
SMILES	KCNK9 inh	Kir21 inh	hERG protect	KCNQ1 act	KCNQ1 block	KCNK3 inh
CCCCn1c(=N)n(CC(O)COc2cccc(C)c2)c2ccccc21 (stereo unspecified)	0	-5.2	0	0	7	0
COC(=O)c1cc(NC(=O)CN(c2ccc3c(c2)OCO3)S(C)(=O)=O)ccc1Cl	-7.4	0	0	0	0	0
Cn1cc(/C=C2\SC(=O)NC2=S)c2ccccc21	0	0	15.9	0	0	0
C=CCN(CC=C)C(=S)NC(=O)/C=C/c1ccccc1	0	0	0	0	0	0
COc1ccc2cc(C(=O)N3CCCC(Nc4ccc(F)cc4)C3)n(C)c2c1 (stereo unspecified)	0	-4.9	0	0	0	0
O=C(O)Cn1nnc(-c2ccc(OCc3ccccc3Cl)cc2)n1	0	0	0	0	0	0
Cn1c(CNC(=O)c2ccccc2F)nnc1SCc1nc2ccccc2c(=O)[nH]1	0	0	6.8	0	0	-
CCN1C[C@@H]2[C@@H]3C(=O)N(Cc4ccccc4)C(=O)[C@@H]3[C@](C)(C1=O)N2C(=O)c1ccc(Cl)cc1	-	-	-	-	-	0
COc1ccc(NC(=O)C(c2ccc(OC)cc2)N(Cc2ccco2)C(=O)CC2NC(=O)NC2=O)cc1 (stereo unspecified)	0	0	0	0	0	0
CC(C)OCCCNC(=O)c1ccc2c(c1)S(=O)(=O)c1ccccc1C2=O	0	0	0	0	0	0
O=C1CCCC/C=C\C[C@H](CC(=O)N(CCO)Cc2ccccc2)C(=O)N2CCC[C@@H]2CO1	-	-	-	-	-	0
CCCCc1cc(=O)oc2cc(C)cc(OCC(=O)N3C[C@H]4C[C@@H](C3)c3cccc(=O)n3C4)c12	0	0	0	0	0	0
CCCCNc1c(-c2cccc(-c3cc(C(C)=O)cs3)c2)nc2ccc(C)cn12	0	0	0	0	6	0
CCc1ccc2[nH]c(C(=O)Nc3ccc(F)cc3Br)cc2c1	0	0	0	8	0	0
COCCN(C(=O)CSc1nnc(-c2ccccc2C)n1C)c1c(N)n(Cc2ccccc2)c(=O)[nH]c1=O	0	0	0	0	0	0
C=C(C(=O)c1ccccc1)C(C)C(=C)C(=O)c1ccccc1	0	-4.38	0	0	0	0
CCOC(=O)c1c(-c2ccccc2)oc2ccc(O)c(CN3CCN(C)CC3)c12	0	-9.3	0	0	0	0
CCOc1ccc(N=C(/C(C(=O)C(=O)N2CCOCC2)=C(/O)c2ccccc2)c2ccccc2)cc1	0	0	0	0	0	0
OC1CCN(c2c3c(nc4cc(-c5ccc(Cl)cc5)nn24)CCC3)CC1	0	0	0	0	0	0
COCCCNC(=O)c1ccc2c3c(onc13)-c1ccccc1C2=O	0	0	0	0	10	0
Cc1ccc(C(=O)N/C(=C\c2ccco2)C(=O)NCCN2CCOCC2)cc1	0	0	0	0	0	0
COCCN(CCOC)c1nc(-c2ccccc2)nc2ccccc12	0	0	0	0	0	0
O=C(COC(=O)C1=NN(c2ccccc2)C(=O)CC1)Nc1ccc([N+](=O)[O-])cc1C(F)(F)F	-	-	-	-	-	0
CCOc1cccc(C(=O)Nc2ccc3oc(Cc4ccc(Cl)cc4)nc3c2)c1	0	0	0	0	6	0
O=C(Nc1ccc(Cl)cc1C(=O)N1CCCC1)c1cccc([N+](=O)[O-])c1	0	0	0	0	0	0
SMILES	KCNK9 inh	Kir21 inh	hERG protect	KCNQ1 act	KCNQ1 block	KCNK3 inh
COc1ccc(OC)c(S(=O)(=O)Nc2ccc(O)c3ccccc23)c1	0	0	11.3	0	0	0
CCOC(=O)C1=CN(Cc2cccc(F)c2)S(=O)(=O)N(C)C1CCc1ccccc1 (stereo unspecified)	-	-	-	-	-	0
Cc1ccc(C2=N/C(=C\c3c(C)nn(-c4ccccc4)c3N3CCCC3)C(=O)O2)cc1	0	0	0	0	9	0
N#Cc1ccc(/C=N/NC(=O)c2cc(-c3cccs3)nc3ccccc23)cc1	0	0	0	0	6	0
COc1ccc(CCNc2oc(COc3ccc(Br)cc3)nc2C#N)cc1OC	-8.05	0	0	0	0	-11.9
CSc1ccc(/C=N/n2c(Cc3ccc(Br)cc3)n[nH]c2=S)cc1	0	0	154.6	0	0	0
CCC(CC)NC(=O)c1ccccc1Oc1ccccc1	0	-6.9	0	0	0	0
Cc1ccc(S(=O)(=O)N2CCN(C(=O)CN3CCN(c4ccc(O)cc4)CC3)CC2)cc1	-	-	-	-	-	0
Cc1cccc(C)c1OCCCCc1c(C)n[nH]c1C	-8.03	0	0	0	0	0
Cc1cccc(CN(CC(=O)N/N=C/c2ccco2)S(=O)(=O)c2ccc(Cl)cc2)c1	0	0	0	0	9	0
